Compound activity deposited in PubChem BioAssay by several laboratories.
Only some compounds are listed: those with a hit (about 2% of all), similar ones and a draw of the others.
FLuc inh counter = counter-screen for luciferase assay inhibitors: firefly luciferase inhibition; P08659; ATPLite firefly luciferase biochemical luminescence, 10 min; inhibition, % at 10 µM; hit rate 1.5% among 200,000; AID 1006;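 active means inhibition above about 50% when tested at 10 µM, limit read from the data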
Target sequence (P08659 whole entry, looked up): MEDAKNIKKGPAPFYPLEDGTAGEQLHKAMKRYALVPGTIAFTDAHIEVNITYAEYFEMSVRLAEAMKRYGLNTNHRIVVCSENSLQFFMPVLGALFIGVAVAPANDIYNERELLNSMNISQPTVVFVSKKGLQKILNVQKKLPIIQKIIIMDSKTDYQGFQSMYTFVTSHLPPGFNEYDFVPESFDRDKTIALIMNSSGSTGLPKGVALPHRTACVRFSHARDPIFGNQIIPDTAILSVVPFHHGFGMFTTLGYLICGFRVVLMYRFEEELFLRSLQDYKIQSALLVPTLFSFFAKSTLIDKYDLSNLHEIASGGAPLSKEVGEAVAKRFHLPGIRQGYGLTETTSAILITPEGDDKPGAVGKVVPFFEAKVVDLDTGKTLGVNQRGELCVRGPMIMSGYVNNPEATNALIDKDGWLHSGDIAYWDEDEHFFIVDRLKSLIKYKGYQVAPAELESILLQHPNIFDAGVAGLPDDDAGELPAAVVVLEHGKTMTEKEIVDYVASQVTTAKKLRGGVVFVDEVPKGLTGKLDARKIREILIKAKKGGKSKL
HSP90 inh = inhibitors of HSP90 luciferase refolding in rabbit reticulocyte lysate; luciferase refolding luminescence, 3 h; AID 1789; hit rate 0.91% among 290,000; inhibition, % at 5.6 µM;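 active means inhibition above the screen-wide mean plus 3 SD, computed separately per campaign, cut at about 16% in these data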;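 further: 0% = DMSO wells and 100% = 60 µM geldanamycin wells; inhibitors lower the luminescence because luciferase stays unfolded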
FLuc act counter = affects firefly luciferase, flagging false hits in luciferase stimulation screens | 200,000 tested, under 10 active | ATPlite luciferase biochemical, luminescence, 10 min; 0 = ATP-free wells, 1 = DMSO control | P08659 | activation factor at 10 µM;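 active means luciferase activation factor, scaled between plate controls, of at least 2 with compound at 10 µM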
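Material: Luciferase/luciferin reagent mix; Doses: test compounds dosed from 2 mM stocks in 100% DMSO; Schedule: 10 min incubation after luciferase reagent addition, room temperature; Measured by: luminescence from luciferase reaction; Read-out: luminescence gain marking luciferase activators.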
TRAIL sens C8 = sensitizes caspase-8 expressing cells to TRAIL | AID 624354 | inhibition (viability loss, TRAIL sensitization), % at 10 µM | NB7+C8 cells + TRAIL, ATPlite viability luminescence | hit rate 1% among 360,000;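 active means compounds causing at least 50% loss of cell viability in the single-dose screen, relative to plate controls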
PPC-1+TRAIL kill = PPC-1 cancer cell killing with TRAIL present; PPC-1 cells + TRAIL, ATPLite viability luminescence; cell killing (% activity), % at 4 µM or 5 µM; hit rate 0.41% among 220,000; AID 1443;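 active means cell killing above 50% in the first pass at 4 µM, then a duplicate retest at 5 µM averaging 50% or more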;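 further: plate controls were cells with TRAIL plus DMSO for no effect and medium-only wells lacking cells for full effect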
HSP90 confirm = confirmation of HSP90 inhibitors; inhibition, % at 5.9 µM; hit rate 64% among 2,300; shares compounds with HSP90 inh; rabbit reticulocyte lysate, luciferase refolding luminescence, 3 h; in the data active means inhibition above about 18%;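 further: 0% = vehicle wells and 100% = reference inhibitor wells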
luciferase ctr = counter-screen for HSP90 inhibitors: inhibitors of firefly luciferase; shares compounds with HSP90 inh; purified native firefly luciferase, luminescence; inhibition, % at 5.9 µM; hit rate 48% among 2,300; AID 1847;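 active means inhibition above the mean inhibition of all tested sample wells plus 3 SD, cut at about 10% in these data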;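 further: 0% = DMSO with luciferase and 100% = wells lacking luciferase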
The depositor's hits bear a star; x = no result given.

SMILES	FLuc inh counter	HSP90 inh	FLuc act counter	TRAIL sens C8	PPC-1+TRAIL kill	HSP90 confirm	luciferase ctr
Oc1c(C=Nc2cccc3cccnc23)sc2ccccc12	82*	37*	0.2	x	3	23*	50*
O=c1oc2ccccc2cc1-c1nc2ccccc2o1	36	-3	0.6	13	35	x	x
Cc1nc(SCc2cccc(C(=O)O)c2)nc2c1CCCC2	2	18*	1	0	4	47*	18*
CCOc1ccc(-c2nc(CN(Cc3ccccc3)C[C@@H]3CCC(=O)N3)c(C)o2)cc1	5	23*	1	-11	11	41*	-5
N/C(=N\OC(=O)/C=C/c1ccccc1)c1ccccn1	82*	19*	0.2	10	12	15	73*
CCOC(=O)CNC(=O)c1sc(NC(=O)c2cccc(F)c2)nc1C	2	32*	1	-3	27	32*	-23
COC(=O)c1ccc(-n2c(C)cc(-c3csc(NC(=O)c4ccc(S(=O)(=O)N(C)C)cc4)n3)c2C)cc1	-6	25*	1.1	-13	-1	24*	-9
O=C(O)c1ccc(NCc2nc3ccccc3n2Cc2ccccc2)cc1	x	4	x	18	15	x	x
Cc1ccc(C(=O)NCCc2ccccc2)cc1	x	62*	x	64*	x	78*	74*
O=C(Nc1nc2ccc(SC(F)F)cc2s1)c1ccc(NS(=O)(=O)c2ccc(F)c(F)c2)cc1	4	-3	1	3	11	x	x
COc1ccc(C(=O)C(=NNc2ccccc2)c2ccc(OC)cc2)cc1	x	x	x	-9	x	x	x
CN(C)c1ccc(/C=N/NC(=O)c2ccccn2)cc1	x	24*	x	66*	28	62*	47*
COc1ccc(CCNC(=O)COc2ncnc3ccccc23)cc1OC	4	62*	1	-5	25	-6	-11
CCOCCCNC(=O)c1cc2c(s1)-c1ccccc1SC2	x	7	x	4	x	x	x
Cc1c(C)c2ccc(OCC(=O)Nc3nccs3)cc2oc1=O	x	58*	x	55*	x	73*	56*
COc1ccc(C(=O)O/N=C(\N)c2ccccc2)cc1	x	25*	x	85*	x	43*	79*
COc1ccccc1/C=N/OCc1cc(C(C)=O)ccc1OC	x	0	x	17	x	x	x
COc1cc2ccc(NC(C)=O)cc2cc1OC	x	x	x	-3	x	x	x
C1=C[C@H]2CCCN3CC[C@@H]([C@@H]2[C@]32CO2)[C@H]1CCOCc1ccccc1	x	x	x	5	x	x	x
CC1(C)C(=O)C=C(N2CCCCC2)c2ccccc21	x	x	x	5	x	x	x
Cc1ccc(C(=O)NCC(=O)OC(C)C(=O)Nc2ccc(N3CCOCC3)cc2)s1 (stereo unspecified)	x	20*	x	-14	4	-4	-13
CCCCN1C[C@H](c2ccccc2)[C@@H](CC(=O)NC)C1=O	x	x	x	-7	x	x	x
CC(=O)NC1=C(Nc2ccc(N(C)C)cc2)C(=O)c2ccccc2C1=O	x	21*	x	30	x	8	-8
CC1=C(C(=O)NCc2ccc3c(c2)OCO3)C2(CCC(C)CC2)OC1=O (stereo unspecified)	-5	57*	1.1	-3	-2	-7	-10
Cc1cnc(NC(=O)COc2ccc3c(c2)CCC3)s1	x	18*	x	7	x	32*	23*
SMILES	FLuc inh counter	HSP90 inh	FLuc act counter	TRAIL sens C8	PPC-1+TRAIL kill	HSP90 confirm	luciferase ctr
O=C(Nc1ccccc1O)c1cc2cc(Br)ccc2oc1=O	x	17*	x	-2	x	-4	-16
S=c1[nH]nc(-c2ccccc2)n1Cc1ccccc1	0	-2	1	-7	1	x	x
CCCCCCCCNC(=O)/C(C#N)=C/c1ccc(SC)cc1	1	0	1	-10	32	x	x
O=S1(=O)N[C@@H](c2ccccc2)COc2cc(Br)ccc21	x	x	x	-16	x	x	x
O=C(NCCCO)c1nc2ccccc2s1	-4	-1	1	-8	22	x	x
C/C(=N\Nc1ccc(Cl)c(C(=O)O)c1)c1ccccn1	x	40*	x	-9	4	3	-14
